Assays:
[1] = organism: Rattus norvegicus; test: Effect of specific activity of compound on biodistribution in rats muscle 1 hr after injection at the dose of 2.5 mg value expressed in average % dose per organ; value may range from 12.7 to 18.3; type: ADME, organism-based, Muscle tissue; conditions: in vivo
Method in brief: (§1)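 Rats received an intravenous injection of the I-125 labeled diamine with added unlabeled carrier (6.25, 2.5, 0.25 or 0.025 mg per dose). At 1 h, organs were counted. Percent dose per organ came from comparing tissue radioactivity with diluted aliquots of the injected dose. Values are the average and range of 3 rats. Brain/blood ratio was taken from % dose per gram, calculated using mean organ weights (brain 1.65 g; blood 18 g).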

[2] = organism: Rattus norvegicus; test: Effect of specific activity of compound on biodistribution in rats liver 1 hr after injection at the dose of 2.5 mg value expressed in average % dose per organ; value may range from 17.1 to 20.7; type: ADME, organism-based; conditions: in vivo; method in brief: as §1
[3] = The protein binding ability of compound was expressed in Percent free; type: ADME; conditions: read-out: % free
Method in brief: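 Binding to pooled human serum was measured by equilibrium dialysis. 0.4 mL serum and 0.4 mL 0.15 M phosphate buffer, pH 7.4, were separated by a membrane, and 0.025 μCi radiolabeled diamine was added on the buffer side. Cells were rotated at 37 °C for 18 h, and aliquots from both sides were weighed and counted. % free = buffer/serum radioactivity concentration ratio × 100. The membrane was also counted.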

[4] = organism: Rattus norvegicus; test: Effect of specific activity of compound on biodistribution in rats muscle 1 hr after injection at the dose of 6.25 mg value expressed in average % dose per organ; value may range from 11.5 to 12.9; type: ADME, organism-based, Muscle tissue; conditions: in vivo; method in brief: as §1
[5] = organism: Rattus norvegicus; test: Effect of specific activity of compound on biodistribution in rats blood 1 hr after injection at the dose of 0.25 mg value expressed in average % dose per organ; value may range from 0.83 to 0.92; type: ADME, organism-based; conditions: in vivo
[6] = organism: Rattus norvegicus; test: Effect of specific activity of compound on biodistribution in rats brain 1 hr after injection at the dose of 0.25 mg value expressed in average % dose per organ; value may range from 1.76 to 1.97; type: ADME, organism-based; conditions: in vivo; method in brief: as §1
[7] = organism: Rattus norvegicus; test: Effect of specific activity of compound on biodistribution in rats liver 1 hr after injection at the dose of 0.25 mg value expressed in average % dose per organ; value may range from 8.01 to 9.52; type: ADME, organism-based; conditions: in vivo; method in brief: as §1

Average dose per organ [1]: 16.2%
Average dose per organ [2]: 18.9%
fraction unbound [3]: 0.483
Average dose per organ [4]: 12.3%
Average dose per organ [5]: 0.88%
Average dose per organ [6]: 1.84%
Average dose per organ [7]: 8.54%
SMILES: Cc1cc(I)cc(CNCCCN(C)C)c1O
